Ki, ED50 and IC50 data for six compounds are collected here from ChEMBL document CHEMBL1135552, “Synthesis and biological activities of cyclic lanthionine enkephalin analogues: delta-opioid receptor selective ligands” (J Med Chem, 2002).

Assay [1] deals with T1, Mu-type opioid receptor (Homo sapiens, UniProt P35372). The assay is described as follows: Inhibition of binding of [3H]diprenorphine to cloned human Opioid receptor mu 1 expressed in CHO cell membrane;Range is in between (1.8-2.2). It counts as cell-based.
Assay [2] addresses T2, Delta-type opioid receptor (Homo sapiens, UniProt P41143). The assay is described as follows: Inhibition of binding of [3H]diprenorphine to cloned human Opioid receptor delta 1 expressed in CHO cell membrane;Range is between (1.7-2.3). It counts as cell-based.
The species entered for assay [3] is Rattus norvegicus. As to the kind of experiment: Dosage necessary to produce half maximal effect; Range is in between (0.0010-0.0024). In kind it is functional.
Assay [4] addresses Mu-type opioid receptor (Cavia porcellus, UniProt P97266). The assay is described as follows: Ability to inhibit electrically evoked contractions of isolated muscle preparations of guinea pig ileum (GPI, mu receptor). It counts as functional, tissue-based. In outline:
(§1)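 Electrically evoked contractions of isolated guinea pig ileum (GPI) or mouse vas deferens (MVD) preparations. A log dose-response curve for [Leu5]-enkephalin was run as standard on each ileum and vas preparation. IC50 values were normalised to that standard.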

For assay [5], the target named is T3, Delta-type opioid receptor (Mus musculus, UniProt P32300). As to the kind of experiment: Ability to inhibit electrically evoked contractions of isolated muscle preparations of mouse vas deferens (MVD, delta receptor). It counts as functional. In outline: as §1
For assay [6], the target named is T4, Kappa-type opioid receptor (Homo sapiens, UniProt P41145). The assay is described as follows: Inhibition of binding of [3H]diprenorphine to cloned human Opioid receptor kappa 1 expressed in CHO cell membrane;Range is in between (1400-1900). In kind it is cell-based. In outline:
(§2)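 Membranes from CHO cells expressing cloned human µ, δ or κ receptors in Tris-HCl pH 7.8 buffer with EGTA, MgCl2 and protease inhibitors. 50-100 µg protein with 0.4 nM (final) [3H]-diprenorphine, 60 min, room temperature. Filtered on PEI/BSA-treated GF/B filters, counted by scintillation. Nonspecific binding with 10 µM naloxone. Four-parameter one-site fit; Ki by Cheng-Prusoff.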

Assay [7] addresses T4, Kappa-type opioid receptor. The assay is described as follows: Inhibition of binding of [3H]diprenorphine to cloned human Opioid receptor kappa 1 expressed in CHO cell membrane. In kind it is cell-based.
The target in assay [8] is T1, Mu-type opioid receptor. The assay is described as follows: Inhibition of binding of [3H]diprenorphine to cloned human Opioid receptor mu 1 expressed in CHO cell membrane;Range is in between (580-680). It counts as cell-based. A digest of the protocol: as §2
For assay [9], the target named is T2, Delta-type opioid receptor. As to the kind of experiment: Inhibition of binding of [3H]diprenorphine to cloned human Opioid receptor delta 1 expressed in CHO cell membrane;Range is between (0.35-2.5). It counts as cell-based. A digest of the protocol: as §2
The species named for assay [10] is Rattus norvegicus. As to the kind of experiment: Dosage necessary to produce half maximal effect; Range is in between (0.017-0.41). In kind it is functional.
Assay [11] addresses T3, Delta-type opioid receptor. The assay is described as follows: Ability to inhibit electrically evoked contractions of isolated muscle preparations of mouse vas deference (MVD, delta receptor). In kind it is functional. A digest of the protocol: as §1
For assay [12], the species on record is Rattus norvegicus. As to the kind of experiment: Dosage necessary to produce half maximal effect; Range is in between (98-163). In kind it is functional.
Assay [13] deals with T1, Mu-type opioid receptor. As to the kind of experiment: Inhibition of binding of [3H]diprenorphine to cloned human Opioid receptor mu 1 expressed in CHO cell membrane;Range is in between (110-150). It counts as cell-based. A digest of the protocol:
as §2

In assay [14] the target is T2, Delta-type opioid receptor. The assay is described as follows: Inhibition of binding of [3H]diprenorphine to cloned human Opioid receptor delta 1 expressed in CHO cell membrane;Range is between (0.66-0.95). It counts as cell-based. A digest of the protocol: as §2
Assay [15] is filed under the species Rattus norvegicus. The assay is described as follows: Dosage necessary to produce half maximal effect; Range is in between (0.04-0.33). In kind it is functional.
The target of assay [16] is T4, Kappa-type opioid receptor. The assay is described as follows: Inhibition of binding of [3H]diprenorphine to cloned human Opioid receptor kappa 1 expressed in CHO cell membrane; range is in between (4700-8500). It counts as cell-based. In outline:
as §2

The target of assay [17] is T1, Mu-type opioid receptor. As to the kind of experiment: Inhibition of binding of [3H]diprenorphine to cloned human Opioid receptor mu 1 expressed in CHO cell membrane;Range is in between (1.3-3.7). In kind it is cell-based.
Assay [18] addresses T2, Delta-type opioid receptor. The assay is described as follows: Inhibition of binding of [3H]diprenorphine to cloned human Opioid receptor delta 1 expressed in CHO cell membrane;Range is in between (0.62-0.65). It counts as cell-based.
Assay [19] is filed under the species Rattus norvegicus. As to the kind of experiment: Dosage necessary to produce half maximal effect; Range is in between (0.0010-0.0034). In kind it is functional.
The species named for assay [20] is Rattus norvegicus. The assay is described as follows: Dosage necessary to produce half maximal effect; Range is in between (10-24). In kind it is functional.

T4 sequence (P41145 whole entry): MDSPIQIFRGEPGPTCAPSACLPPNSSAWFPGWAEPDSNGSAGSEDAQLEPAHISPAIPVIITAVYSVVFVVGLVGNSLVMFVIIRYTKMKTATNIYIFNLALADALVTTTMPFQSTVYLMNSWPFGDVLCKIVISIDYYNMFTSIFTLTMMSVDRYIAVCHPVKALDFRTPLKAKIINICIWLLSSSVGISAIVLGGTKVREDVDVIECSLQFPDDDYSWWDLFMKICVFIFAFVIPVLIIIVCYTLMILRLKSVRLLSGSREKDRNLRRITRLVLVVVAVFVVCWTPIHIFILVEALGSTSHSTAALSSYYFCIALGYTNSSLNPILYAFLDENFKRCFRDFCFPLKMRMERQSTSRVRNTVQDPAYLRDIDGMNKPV
Mu-type opioid receptor (Cavia porcellus, UniProt P97266), sequence (P97266 whole entry): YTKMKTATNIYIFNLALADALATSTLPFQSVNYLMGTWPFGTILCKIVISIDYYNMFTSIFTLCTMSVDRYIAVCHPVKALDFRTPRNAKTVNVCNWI
T1 sequence (P35372 whole entry): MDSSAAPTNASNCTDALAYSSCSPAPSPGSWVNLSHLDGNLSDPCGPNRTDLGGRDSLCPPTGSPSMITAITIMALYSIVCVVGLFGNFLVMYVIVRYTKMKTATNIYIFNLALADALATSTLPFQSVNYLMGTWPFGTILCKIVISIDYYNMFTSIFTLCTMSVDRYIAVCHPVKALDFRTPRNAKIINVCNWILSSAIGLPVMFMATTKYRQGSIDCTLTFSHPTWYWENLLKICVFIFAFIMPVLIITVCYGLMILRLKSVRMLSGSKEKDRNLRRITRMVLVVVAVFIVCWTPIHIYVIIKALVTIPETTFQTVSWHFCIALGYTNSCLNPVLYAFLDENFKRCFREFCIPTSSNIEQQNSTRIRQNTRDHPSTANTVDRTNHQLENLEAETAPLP
T3 sequence (P32300 whole entry): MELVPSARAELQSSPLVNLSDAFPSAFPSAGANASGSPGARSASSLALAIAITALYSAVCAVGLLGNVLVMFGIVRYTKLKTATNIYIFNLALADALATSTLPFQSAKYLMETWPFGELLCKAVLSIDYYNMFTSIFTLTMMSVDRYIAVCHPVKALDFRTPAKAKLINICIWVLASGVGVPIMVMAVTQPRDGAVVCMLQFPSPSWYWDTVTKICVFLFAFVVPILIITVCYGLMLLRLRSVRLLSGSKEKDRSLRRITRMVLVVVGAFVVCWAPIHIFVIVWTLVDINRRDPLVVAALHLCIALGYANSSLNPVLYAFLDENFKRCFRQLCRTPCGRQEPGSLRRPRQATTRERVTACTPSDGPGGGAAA
T2 sequence (P41143 whole entry): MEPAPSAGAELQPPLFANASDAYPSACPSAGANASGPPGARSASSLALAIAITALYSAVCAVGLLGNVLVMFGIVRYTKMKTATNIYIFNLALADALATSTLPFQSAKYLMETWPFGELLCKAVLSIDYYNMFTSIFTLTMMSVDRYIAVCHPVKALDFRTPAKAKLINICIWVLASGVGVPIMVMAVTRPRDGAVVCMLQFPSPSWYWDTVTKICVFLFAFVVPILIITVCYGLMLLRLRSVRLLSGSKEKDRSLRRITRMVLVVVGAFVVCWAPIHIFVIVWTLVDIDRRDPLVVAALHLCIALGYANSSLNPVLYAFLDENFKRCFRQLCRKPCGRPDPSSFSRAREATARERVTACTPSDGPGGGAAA

In the case of `N[C@@H](Cc1ccc(O)cc1)C(=O)N[C@@H]1CSC[C@H](C(=O)O)NC(=O)[C@H](Cc2ccccc2)NC(=O)CNC1=O`, the inhibitory constant (Ki) – broadly, a dissociation constant, usually derived from enzyme kinetics or from competition with a known ligand – on Mu-type opioid receptor [1] turned out to be 2 nM; in assay [2] it was 2 nM; in assay [6], 1600 nM. The compound further had an ED50 in the assay filed under Rattus norvegicus [3] of 0.0015 nM. Moreover, the half-inhibitory concentration (IC50) (usually the concentration that gives 50% inhibition) against Mu-type opioid receptor [4] stood at 0.56 nM; in [5], 1.58 nM.

Regarding `CC1(C)SC[C@H](C(=O)O)NC(=O)[C@H](Cc2ccccc2)NC(=O)CNC(=O)[C@@H]1NC(=O)[C@@H](N)Cc1ccc(O)cc1`, the Ki in assay [7] was more than 10000 nM; at Mu-type opioid receptor [8], 630 nM; in assay [9], 0.93 nM. Further, in the assay listed under Rattus norvegicus [10], the ED50 was found to be 0.26 nM. For the same compound, the concentration for half-maximal inhibition (IC50) in assay [11] stood at 2.33 nM; on Mu-type opioid receptor [4], 730 nM.

Regarding `CC1(C)SSC(C)(C)[C@@H](NC(=O)[C@@H](N)Cc2ccc(O)cc2)C(=O)NCC(=O)N[C@@H](Cc2ccccc2)C(=O)N[C@H]1C(=O)O`, the ED50 in the assay filed under Rattus norvegicus [12] stood at 130 nM.

In the case of `CC1(C)SC[C@@H](C(=O)O)NC(=O)[C@H](Cc2ccccc2)NC(=O)CNC(=O)[C@@H]1NC(=O)[C@@H](N)Cc1ccc(O)cc1`, the Ki in assay [7] is more than 1000 nM; at Mu-type opioid receptor [13], 130 nM; in [14], 0.79 nM. In the assay listed under Rattus norvegicus [15], this compound registered an ED50 of 0.12 nM. Moreover, the IC50 in assay [11] came out at 0.26 nM; against Mu-type opioid receptor [4] it was 82 nM.

Turning to `N[C@@H](Cc1ccc(O)cc1)C(=O)N[C@@H]1CSC[C@@H](C(=O)O)NC(=O)[C@H](Cc2ccccc2)NC(=O)CNC1=O`, the inhibitory constant (Ki) in [16] was determined as 6400 nM; at Mu-type opioid receptor [17], 2.3 nM; in assay [18] it was 0.63 nM. This compound also had an ED50 in the assay listed under Rattus norvegicus [19] of 0.0018 nM. For the same compound, the IC50 against Mu-type opioid receptor [4] turned out to be 1.06 nM; in assay [5], 0.35 nM.

`CN1CC[C@]23c4c5ccc(O)c4O[C@H]2[C@@H](O)C=C[C@H]3[C@H]1C5` [MORPHINE] showed an ED50 in the assay filed under Rattus norvegicus [20] of 15 nM.
